The text below walks through data of publication PMC3944102 (ACS chemical biology, 2013).

Where two headings read alike, the source gives them in different places. Bounds are passed on as bounds.

For assay [1], the target named is T1, VopS (Vibrio parahaemolyticus serotype O3:K6, UniProt Q87P32). Kind of assay: biochemical.
Assay [2] concerns VopS. The following applies: read-out: KM of VopS for ATP; cited from earlier work.
For assay [3], the target named is T1, VopS. As to the kind of experiment: biochemical. The following applies: for inhibition at 11 µM: read-out: Primary screen inhibition; for Primary screen inhibition: LOPAC screen at 11 µM, FP read at 3 h, average of three replicates.
Assay [4] has as its target PAD4 (Homo sapiens, UniProt Q9UM07). Kind of assay: PAD4 FP-ABPP HTS counterscreen with fluorescein-conjugated F-amidine. In kind it is biochemical. An outline of the steps:
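Fluorescence polarization read-out with the fluorescein-tagged probe FFA, which covalently modifies an active-site cysteine of PAD4 and gives a time-dependent rise in FP when incubated with the enzyme. Test compounds were run as concentration-response curves, and inhibition was read as reduced FP. Used as a counterscreen to flag quenchers, aggregators and other non-specific FP decreasers.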
(In general: Counterscreens check selectivity or assay interference.)

In assay [5] the target is T1, VopS. Kind of assay: biochemical. In kind it is biochemical. The following applies: for Labeling of Cdc42 in gel (in words): 10 µM inhibitor; for inhibition at 10 µM: read-out: Gel based % inhibition VopS; for Gel based % inhibition VopS: 10 µM compound, relative to DMSO control.
The test system of assay [6] is VopS. As to the kind of experiment: biochemical. The format is biochemical, Vibrio parahaemolyticus. The following applies: VopS over HYPE, from gel based % inhibition at 10 µM.
Assay [7] concerns HYPE Fic E234G. As to the kind of experiment: Gel-based secondary screen, HYPE Fic E234G with histone H3 as substrate. The format is biochemical, human. Conditions: 10 µM compound, relative to DMSO control.
Assay [8] deals with T1, VopS. In kind it is biochemical.
In assay [9] the test system is VopS transfected HeLa cells. Kind of assay: Cellular protein AMPylation, Western blot. In kind it is cell-based. Conditions: Western blotting, 1 and 3 at 10 µM, 4 at 5 µM, 18 h. A general note: A western blot detects proteins with antibodies after separation by electrophoresis.
Assay [10] deals with VopS transfected HeLa cells. Kind of assay: Cell rounding phenotype induced by VopS overexpression. The format is cell-based. The following applies: 10 µM.
The target of assay [11] is VopSΔ30 (Vibrio parahaemolyticus serotype O3:K6, UniProt Q87P32). Kind of assay: Differential hydrogen deuterium exchange. The following applies: 10 µM VopSΔ30, 100 µM or 30 µM ligand. The format is binding.
The mark [12] stands for this setting: read-out: CRC IC50 PAD4, PAD4 targeted FP-ABPP assay.

Chain of PAD4 (Q9UM07 whole entry, species assumed): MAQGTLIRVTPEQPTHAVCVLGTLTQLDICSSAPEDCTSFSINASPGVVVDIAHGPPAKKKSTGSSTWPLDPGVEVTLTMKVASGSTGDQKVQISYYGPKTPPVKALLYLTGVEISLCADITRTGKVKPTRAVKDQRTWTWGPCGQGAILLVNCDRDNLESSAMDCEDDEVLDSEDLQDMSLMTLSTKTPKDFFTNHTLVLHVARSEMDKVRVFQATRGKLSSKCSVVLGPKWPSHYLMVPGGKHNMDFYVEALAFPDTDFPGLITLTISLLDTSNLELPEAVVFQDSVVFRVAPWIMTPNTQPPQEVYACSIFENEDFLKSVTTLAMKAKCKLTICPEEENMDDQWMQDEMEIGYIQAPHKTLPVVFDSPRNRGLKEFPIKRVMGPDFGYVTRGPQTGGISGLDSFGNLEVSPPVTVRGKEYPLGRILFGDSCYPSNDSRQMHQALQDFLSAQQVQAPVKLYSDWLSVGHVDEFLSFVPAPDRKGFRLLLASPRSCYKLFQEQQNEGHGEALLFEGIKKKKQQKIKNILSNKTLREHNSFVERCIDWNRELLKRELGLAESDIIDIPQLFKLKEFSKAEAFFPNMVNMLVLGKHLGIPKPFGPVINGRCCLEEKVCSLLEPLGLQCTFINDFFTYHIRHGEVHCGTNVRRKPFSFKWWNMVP

What is called IC50 is the concentration that inhibits the measured activity by half. The term Km denotes the substrate concentration at which the rate is half of its maximum. As for `Nc1ncnc2c1ncn2[C@@H]1O[C@H](COP(=O)(O)OP(=O)(O)OP(=O)(O)O)[C@@H](O)[C@H]1O` [ATP, adenosine triphosphate], the IC50 in [1] (IC50(ATP), 3 h, 7 replicates, ATP out competing Fl-ATP) is 7 ± 1 µM; in assay [1] (IC50, at 1, 2, and 3 h), 6.8 to 7 µM. In addition, the Km in [2] was about 50 µM.
In general, inhibition refers to the percentage by which the read-out fell short of the control. `CC(C)(Sc1ccc(CCN(CCCCC2CCCCC2)C(=O)NC2CCCCC2)cc1)C(=O)O` [Compound 1, GW7647]: the inhibition at 11 µM in [3] worked out at 61%. The compound also registered an IC50 in assay [4] of over 59 µM. In [5], the “Labeling of Cdc42 in gel (in words)” value is given as “decrease in labeling” and the inhibition at 10 µM was found to be 55%. Besides, the Fold selective in assay [6] is recorded as 6 fold. Besides, the “Gel based % inhibition HYPE” value in [7] came to 10%. For the same compound, in [8] (varied substrate ATP), the Kii was found to be 41 ± 5 µM and the Mechanism of inhibition result is on record as “Non-competitive”. Besides, in assay [8] (varied substrate Cdc42), the Kii worked out at 20 ± 1 µM and the Mechanism of inhibition result is reported as “Non-competitive”. In assay [9], the “Cellular protein AMPylation” value is “decreased cellular protein AMPylation”. For the same compound, the “Reversal of cell rounding phenotype” value in assay [10] was “unable to reverse the cell rounding phenotype”.
As for `Nc1ncnc2c1ncn2[C@@H]1O[C@H](COP(=O)(O)OP(=O)(O)OP(=O)(O)OP(=O)(O)OC[C@H]2O[C@@H](n3cnc4c(N)ncnc43)[C@H](O)[C@@H]2O)[C@@H](O)[C@H]1O` [Compound 2, Ap4A], the Primary screen inhibition in assay [3] is reported as 47% ± 4. In addition, the IC50 in assay [4] (setting [12]) was over 59 µM. In assay [5], the “Gel based % inhibition VopS” value is 3%. For the same compound, the “Gel based % inhibition HYPE” value in assay [7] is recorded as 41%.
On to `CC(C)c1ccc2c(c1)c(SC(C)(C)C)c(CC(C)(C)C(=O)O)n2Cc1ccc(Cl)cc1` [Compound 3, MK886], for which the Primary screen inhibition in [3] was 41% ± 3. Moreover, the IC50 in assay [4] (setting [12]) is over 59 µM. Besides, in [5], the “Gel based % inhibition VopS” value was found to be 22% and the “Labeling of Cdc42 in gel (in words)” value is given as “decrease in labeling”. This compound registered a Fold selective in assay [6] of 6 fold. Also, the “Gel based % inhibition HYPE” value in assay [7] is reported as 4%. Besides, in assay [8] (varied substrate ATP), the Kii is reported as 50 ± 6 µM and the Mechanism of inhibition result is listed as “Non-competitive”. Further, in assay [8] (varied substrate Cdc42), the Kii is given as 99 ± 16 µM and the Mechanism of inhibition result is listed as “Non-competitive”. Further, in assay [9], the “Cellular protein AMPylation” value is reported as “decreased cellular protein AMPylation”. Moreover, the “Reversal of cell rounding phenotype” value in [10] is on record as “unable to reverse the cell rounding phenotype”. In addition, the “HDX protection / binding region of VopS” value in [11] is on record as “increased protection within the N-terminus of VopS (residues 59–75)”.
By Ki is commonly meant the dissociation constant of the complex between target and ligand, obtained from inhibition or displacement. Low values mean tighter binding, high ones weaker binding. Turning to `Clc1ccc(C(c2ccc(Cl)cc2)n2cc[n+](CC(OCc3ccc(Cl)cc3Cl)c3ccc(Cl)cc3Cl)c2)cc1` (stereo not drawn) [Compound 4, calmidazolium], in [3], the inhibition at 11 µM was 33%. Also, the IC50 in assay [4] was over 59 µM. Besides, in assay [5], the “Labeling of Cdc42 in gel (in words)” value was “decrease in labeling” and the inhibition at 10 µM came out at 63%. For the same compound, the Fold selective in assay [6] was determined as 32 fold. Moreover, the “Gel based % inhibition HYPE” value in assay [7] came to 2%. Also, the Ki in [8] (competitive with respect to Cdc42) turned out to be 6 ± 1 µM. In [8] (varied substrate ATP), the Kii is 26 ± 4 µM and the Mechanism of inhibition entry was “Non-competitive”. Besides, in [8] (varied substrate Cdc42), the Kii came to 6 ± 1 µM and the Mechanism of inhibition result was “Competitive”. Further, the “Cellular protein AMPylation” value in [9] is on record as “did not show a significant decrease”. For the same compound, the “HDX protection / binding region of VopS” value in assay [11] is “binds to the N-terminal region of VopS (in particular residues 59–63)”.
